Screens (PubChem)
bCat nuc transl: beta-catenin nuclear translocation modulation; HeLa beta-catenin nuclear translocation, immunofluorescence imaging; nuclear translocation activity, % at 5 µM; actives 0.3% (n = 190,000); AID 1665;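 active = nuclear translocation activity above 50% at 5 µM, with a well cell count of 50 or more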;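 also: per-cell ratio of nuclear to cytoplasmic median beta-catenin stain intensity; plate controls were DMSO negative control for no effect and GSK-3 inhibitor IX positive control for full effect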
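Technique: fluorescence imaging of beta-catenin antibody stain plus DAPI / Material: human HeLa cell line / Incubation: compound treatment 24 h, 37°C, 5% CO2 / Read-out basis: % activation of per-cell nuclear versus cytoplasmic median beta-catenin signal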
BB579 growth dn: yeast BB579 growth reduction in restrictive medium | S. cerevisiae BB579 growth, OD615, 48 h | inhibition, % at 10 µM | actives 0.51% (n = 140,000);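 active = inhibition above a set limit, 3 SD over the mean compound inhibition, cut at about 44% in these data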
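test system = yeast BB579 (DeaD) | buffer or medium = restrictive CSMM-D medium | doses = single compound dose of 10 µM, 0.25% DMSO final | times = 4 h preincubation and 48 h exposure at 30 °C | technique = culture absorbance at 615 nm | benchmarks = amphotericin B 10 µg/mL, positive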
MT stabilize HCS: microtubule stabilizers in HeLa cells; HeLa tubulin immunostaining HCS, 24 h; share of cells brighter than vehicle mean+2SD; % tubulin-high responders, % at 10 µM; actives 0.83% (n = 200,000);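 active = plate Z-score above 3 for both tubulin-high and condensed-nucleus cell shares, with cell loss under 80%, at 10 µM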;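 also: anti alpha tubulin signal scored within the nucleus-defined area of each cell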
HMGR II inh: E. faecalis class II HMG-CoA reductase inhibition; purified E. faecalis HMGR, NADPH absorbance 340 nm kinetic; inhibition, % at 10 µM; actives 0.41% (n = 190,000); AID 1066;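 active = inhibition above a set limit, the median over all tested compounds plus 3 SD, cut at about 9.5% in these data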;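 also: enzyme runs in reverse so mevalonate oxidation gives rising NADPH absorbance; 0% = complete reaction with DMSO and 100% = background rate lacking mevalonate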
RAM network inh: yeast RAM network inhibition | S. cerevisiae dse1pr::URA3 reporter, 5-FOA growth OD615, 2 d; analog-sensitive cbk1-as2 kinase mutant strain | inhibition, % at 50 µM | actives 1.8% (n = 190,000);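 active = inhibition above a set limit, 3 SD over mean compound inhibition, cut at about 8.4% in these data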;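 also: 0% = DMSO-only wells with no growth and 100% = 10 µM 1-NA-PP1 full growth; inhibition rescues growth on 5-FOA so higher OD means more RAM inhibition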
Yeast lifespan up: yeast lifespan extension; S. cerevisiae growth with nicotinamide, OD615; deaD strain in restrictive glucose medium; inhibition of the nicotinamide effect, % at 10 µM; actives 0.68% (n = 130,000); AID 775;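 active = inhibition above a set limit, placed 3 SD over the median of all compounds, cut at about 26% in these data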;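 also: 0% = nicotinamide-treated wells and 100% = cells grown without nicotinamide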
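Test system: DeaD-strain S. cerevisiae / Buffer or medium: restrictive glucose medium / Also added: nicotinamide 1.5 mM / Doses: one concentration, 10 µM, DMSO 0.25% / Schedule: 48 h at 30 °C / Signal: OD615 measurement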
* = called active by the depositor. Sampled rows, rich in hits. Any-hit rate of the full collection: about 3.5%.

`COc1ccccc1-c1nnc2sc(-c3cc4ccccc4o3)nn12` gave bCat nuc transl 94.4*, BB579 growth dn -37.8, MT stabilize HCS 44.2, HMGR II inh -7.8, RAM network inh 2.5 and Yeast lifespan up -3.9.
Screening CCOc1cccc(C(=O)Nc2ccc(N(CC)CC)cc2)c1 returned bCat nuc transl -1.3, BB579 growth dn -43.0, MT stabilize HCS 21.4, HMGR II inh -1.9, RAM network inh 1.7 and Yeast lifespan up -3.5.
`CC(=O)c1cc2c(cc1N/C(=N/S(=O)(=O)c1ccccc1)c1ccc(Cl)cc1)OCO2` gave bCat nuc transl 4.1, BB579 growth dn -38.8, MT stabilize HCS 4.4, HMGR II inh 13.4*, RAM network inh 5.5 and Yeast lifespan up 5.8.
For O=C(Nc1ccc(Cl)cc1)NC1CCCC1Cc1ccco1 (stereo not drawn) the results were bCat nuc transl 0.7, BB579 growth dn -11.1, MT stabilize HCS 2.6, HMGR II inh -0.9, RAM network inh 8.8* and Yeast lifespan up -23.9.
Screening CCSc1nc2ccccc2c(=O)n1CCc1ccc(OC)c(OC)c1 returned bCat nuc transl 0.0.
CNc1ccc(/C=C(\CCC(=O)O)c2nc3ccccc3s2)cc1[N+](=O)[O-] was read as bCat nuc transl -0.1, BB579 growth dn -41.2, MT stabilize HCS 2.1, HMGR II inh -1.6, RAM network inh 10.5* and Yeast lifespan up -1.2.
Screening Cc1nc2cc(-c3ccc(Cl)cc3)nn2c(NCCN(C)C)c1C returned bCat nuc transl 0.3, MT stabilize HCS 1.8, HMGR II inh -1.1 and RAM network inh 0.4.
For COCC(=O)Nc1cc(OC)ccc1OC the results were bCat nuc transl -0.8, BB579 growth dn -17.4, MT stabilize HCS 3.8, HMGR II inh -3.6, RAM network inh 0.8 and Yeast lifespan up -4.8.
Screening CN(C)c1ccc2c(c1)Sc1cc(N(C)C)ccc1N2C(=O)c1ccccc1 returned bCat nuc transl -1.0.
Screening CCOc1ccc(-n2c(=S)sc3c(=O)[nH]c(SCC(=O)NCC4CCCO4)nc32)cc1 (stereo not drawn) returned bCat nuc transl -1.1, BB579 growth dn -52.0, MT stabilize HCS 3.9, HMGR II inh 3.8, RAM network inh 8.7* and Yeast lifespan up 8.9.
Screening Clc1ccc(CSc2cc3c(nn2)-c2ccccc2CC3)cc1 returned bCat nuc transl 2.0, BB579 growth dn -43.1, MT stabilize HCS 2.5, HMGR II inh -5.1, RAM network inh 10.3* and Yeast lifespan up -2.4.
For CCc1cc2c(SCc3nc4sc(C(C)=O)c(C)c4c(=O)[nH]3)ncnc2s1 the results were bCat nuc transl 23.6.
CC(C)NC(=O)COc1ccc(S(=O)(=O)N(C)Cc2ccccc2)cc1 was read as bCat nuc transl -0.2.
CCC(C)/C(C)=N/NC(=O)c1ccc(COc2ccc(Cl)c(C)c2)cc1 (stereo not drawn) was read as bCat nuc transl -2.1, BB579 growth dn 97.4*, MT stabilize HCS 4.1, HMGR II inh -0.6, RAM network inh 0.1 and Yeast lifespan up -8.2.
For CCOC(=O)c1ccc(N2C(=O)c3n[nH]c(C)c3C2c2ccc(OC)c(OC)c2)cc1 (stereo not drawn) the results were bCat nuc transl 1.6, BB579 growth dn -4.1, MT stabilize HCS 38.0*, HMGR II inh -3.7, RAM network inh 1.6 and Yeast lifespan up -9.6.
`CC1CCCCN1S(=O)(=O)c1cccc(S(=O)(=O)N2CCOCC2)c1` (stereo not drawn) gave bCat nuc transl -0.7.
Screening COc1ccccc1-c1cc(C(=O)NCc2ccccc2)no1 returned bCat nuc transl -0.9, BB579 growth dn -20.7, MT stabilize HCS 6.6, HMGR II inh -4.1, RAM network inh 1.7 and Yeast lifespan up -17.4.
CC1=CC(=O)C(C(C)C)=C/C1=N/OS(=O)(=O)c1ccccc1 was read as bCat nuc transl 0.8.
`O=C(Cc1ccccc1)NC1(Cc2ccc(O)cc2)CCCCC1` gave bCat nuc transl 0.5, MT stabilize HCS 3.0, HMGR II inh -4.4 and RAM network inh 3.3.
For CC(OC(=O)/C=C/c1ccco1)C(=O)Nc1cccc([N+](=O)[O-])c1 (stereo not drawn) the results were bCat nuc transl 1.6, BB579 growth dn -19.7, MT stabilize HCS 6.1, HMGR II inh -3.8, RAM network inh 9.0* and Yeast lifespan up 5.2.
